Consider 9 compounds from ChEMBL document CHEMBL1148918, “New pseudopterosin and seco-pseudopterosin diterpene glycosides from two Colombian isolates of Pseudopterogorgia elisabethae and their diverse biological activities” (J Nat Prod, 2004).

Each structure is given as a SMILES string. Converted amounts (≈) assume the structure as drawn.

One experiment concerns SF-268. Put plainly: Cytotoxicity against human SF268 cells relative to control. Format: functional. More on the design: concentration or dose not given beside the values. The method, boiled down: (§1)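 One-dose primary screen on a three-line panel (MCF-7, NCI-H460, SF268). Growth of treated cells given as percent of untreated controls.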
Experiment [1] has as its system Microglia. Put plainly: (§2) Antiinflammatory activity in LPS-stimulated rat neonatal microglia assessed as inhibition of PMA-induced superoxide anion production preincubated 15 mins prior to PMA challenge. Format: functional, cell-based. The method, boiled down: (§3)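 Neonatal rat microglia, 2 × 10^5 cells/well, primed 17 h with LPS (0.3 ng/mL) in DMEM + 10% FBS + penicillin/streptomycin at 35.9 °C, 5% CO2. Cells washed with warm HBSS, given compound (0.01-10 µM) or DMSO vehicle for 15 min, then PMA (1 µM). Triplicate wells, two independent experiments.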

Experiment [2] can be described thus: as §2. Type of experiment: functional, cell-based. The method, boiled down: as §3
For another experiment, the system named is NCI-H460. Kind of experiment: Cytotoxicity against human NCI-H460 cells relative to control. More on the design: concentration or dose not given beside the values. Type of experiment: functional. The method in brief:
as §1

In experiment [3] the test system is Microglia. Put plainly: (§4) Antiinflammatory activity in LPS-stimulated rat neonatal microglia assessed as drug level causing 50% PMA-induced LDH release preincubated 15 mins prior to PMA challenge by spectrophotometry. Format: functional. The method, boiled down: as §3
In general terms: LDH leaks from cells whose membrane has failed.

A short description of experiment [4]: as §4. Type of experiment: functional. The method in brief: as §3
Another experiment has as its system MCF7. Put plainly: Cytotoxicity against human MCF7 cells relative to control. Format: functional. More on the design: concentration or dose not given beside the values. The method, boiled down: as §1
Experiment [5] relates to Microglia. Kind of experiment: (§5) Antiinflammatory activity in LPS-stimulated rat neonatal microglia assessed as inhibition of PMA-induced TXB2 production preincubated 15 mins prior to PMA challenge. Format: functional, cell-based. The method, boiled down:
as §3

Experiment [6] is described as follows: as §5. Format: functional, cell-based. The method in brief: as §3
A short description of experiment [7]: Cytotoxicity against human NCI60 cells. Format: functional.
The test system of experiment [8] is Mycobacterium tuberculosis. Kind of experiment: Antimycobacterial activity against Mycobacterium tuberculosis H37Rv at 6.25 ug/mL. Type of experiment: functional.
The next experiment has as its system Plasmodium falciparum. Kind of experiment: Antimalarial activity against chloroquine-resistant Plasmodium falciparum W2 after 48 hrs by fluorimetry. Type of experiment: functional, organism-based. To be noted: W2, 48 h.
A further experiment deals with Human alphaherpesvirus 1. Kind of experiment: Antiviral activity against HSV1. Type of experiment: functional, organism-based.
A further experiment deals with Human alphaherpesvirus 2. Put plainly: Antiviral activity against HSV2. Format: functional, organism-based.
A further experiment relates to Human alphaherpesvirus 3. Kind of experiment: Antiviral activity against VZV. Format: functional, organism-based.
Another experiment concerns Human betaherpesvirus 5. Kind of experiment: Antiviral activity against HCMV. Type of experiment: functional, organism-based.

As to `CC(=O)O[C@H]1[C@H](O)[C@@H](Oc2c(C)c3c4c(c2O)[C@@H](C)CC[C@@H]4[C@@H](C)C[C@H]3C=C(C)C)OC[C@H]1OC(C)=O` [PSEUDOPTEROSIN W], the Activity was 0% in the experiment on SF-268; “Dose-dependent effect” in the experiment on Microglia [1]; 0% in the experiment on NCI-H460; “Dose-dependent effect” in the experiment on Microglia [3]; 10 µM in experiment [4]; 0% in the experiment with MCF7. Further, the Activity entry in the experiment on Microglia [5] was “Dose-dependent effect”. In addition, the IC50 in experiment [2] and in [6] was over 10 µM throughout.
Take `CC(=O)O[C@H]1[C@H](O)[C@@H](Oc2c(C)c3c4c(c2O)[C@@H](C)CC[C@@H]4[C@@H](C)C[C@H]3C=C(C)C)OC[C@H]1O` [PSEUDOPTEROSIN V]: the 50% growth inhibitory concentration (GI50) – broadly, the concentration that inhibits growth by half – in experiment [7] was found to be 20 µM. In addition, the Activity in the experiment on SF-268 was 0%; in the experiment with Microglia [1], “Dose-dependent effect”; with NCI-H460 it was 0%; with Microglia [3], “Dose-dependent effect”; in experiment [4], 2.2 µM; with MCF7, 0%. Also, the Activity entry in the experiment on Microglia [5] was “Dose-dependent effect”. Further, the concentration for half-maximal inhibition (IC50) (in general, the concentration that inhibits the measured activity by half) in [2] was over 10 µM; in the experiment with Plasmodium falciparum, 1 µg/mL (≈ 2.11 µM); in experiment [6] it was over 10 µM. Also, in experiment [8], testing at 6.25 µg/mL gave an inhibition of 25%.
As for `CC(=O)O[C@H]1[C@H](O)[C@H](Oc2c(C)c3c4c(c2O)[C@@H](C)CC[C@@H]4[C@@H](C)C[C@H]3C=C(C)C)O[C@@H](C)[C@H]1O` [PSEUDOPTEROSIN Q], the Activity in the experiment on SF-268 was 107%; with Microglia [1], “Dose-dependent effect”; in the experiment with NCI-H460, 101%; with Microglia [3], “Dose-dependent effect”; in experiment [4] it was 3.4 µM; with MCF7, 103%. Further, the Activity result in the experiment on Microglia [5] was “Dose-dependent effect”. The IC50 amounted to 11.2 µM in experiment [2], 15 µg/mL (≈ 30.7 µM) in the experiment with Plasmodium falciparum and 4.7 µM in [6]. For the same compound, the inhibition – broadly, the change of the read-out against control, counted positive when it falls – at 6.25 µg/mL in experiment [8] worked out at 37%.
On to `CC(=O)O[C@@H]1CO[C@H](Oc2c(C)cc3c(c2O)[C@@H](C)CC[C@@H]3[C@@H](C)CCC=C(C)C)[C@@H](O)[C@@H]1O`, for which the Activity result with Microglia [1] is “Dose-dependent effect”; in the experiment with Microglia [3], “Dose-dependent effect”; in [4], 3.6 µM; with Microglia [5], “Dose-dependent effect”. Besides, the IC50 in [2] and in experiment [6] was over 10 µM throughout. Moreover, at 6.25 µg/mL the inhibition in experiment [8] was 25%.
As to `CC(=O)O[C@@H]1[C@@H](Oc2c(C)c3c4c(c2O)[C@@H](C)CC[C@@H]4[C@@H](C)C[C@H]3C=C(C)C)OC[C@@H](OC(C)=O)[C@H]1O` [PSEUDOPTEROSIN X], the Activity entry with Microglia [1] was “Dose-dependent effect”; in the experiment on Microglia [3], “Dose-dependent effect”; in experiment [4], 2.35 µM; in the experiment on Microglia [5], “Dose-dependent effect”. Also, the concentration for half-maximal inhibition (IC50) in [2] was 10 µM; in experiment [6], over 10 µM.
For the compound `Nc1nc2c(ncn2COCCO)c(=O)[nH]1` [ACYCLOVIR], the 50% effective concentration (EC50) in the experiment with Human alphaherpesvirus 1 and with Human alphaherpesvirus 2 was 0.95 µM in each case.
`CC(=O)O[C@H]1[C@@H](O)[C@H](O)[C@H](Oc2c(C)c3c4c(c2O)[C@@H](C)CC[C@@H]4[C@@H](C)C[C@H]3C=C(C)C)O[C@H]1C` [PSEUDOPTEROSIN P]: the GI50 in [7] stood at 1.7 µM. Besides, the half-maximal effective concentration (EC50) (commonly the concentration that produces a half-maximal response) in the experiment with Human alphaherpesvirus 1 turned out to be 2.9 µM; with Human alphaherpesvirus 2, 2.9 µM; in the experiment with Human alphaherpesvirus 3, 2.6 µM; with Human betaherpesvirus 5 it was 2.9 µM. Besides, the Activity in the experiment on SF-268 was 0%; in the experiment with Microglia [1], “Dose-dependent effect”; in the experiment with NCI-H460, 0%; in the experiment on Microglia [3], “Dose-dependent effect”; in experiment [4] it was 0.6 µM; with MCF7, 0%. Moreover, in the experiment on Microglia [5], the Activity entry was “Dose-dependent effect”. The IC50 was over 10 µM in [2], 12 µg/mL (≈ 24.6 µM) in the experiment with Plasmodium falciparum and over 10 µM in experiment [6]. Besides, 6.25 µg/mL produced 76% inhibition in experiment [8].
`CC(=O)O[C@@H]1CO[C@H](Oc2c(C)c3c4c(c2O)[C@@H](C)CC[C@@H]4[C@@H](C)C[C@H]3C=C(C)C)[C@@H](O)[C@@H]1O` [PSEUDOPTEROSIN U] yielded a GI50 in experiment [7] of 20 µM. Further, the Activity was 0% in the experiment on SF-268; “Dose-dependent effect” in the experiment on Microglia [1]; 0% in the experiment on NCI-H460; “Dose-dependent effect” in the experiment with Microglia [3]; 0.7 µM in experiment [4]; 0% in the experiment with MCF7. Also, the Activity result in the experiment with Microglia [5] was “Dose-dependent effect”. The half-inhibitory concentration (IC50) in experiment [2] is 14.7 µM; in the experiment with Plasmodium falciparum, 19 µg/mL (≈ 40 µM); in experiment [6], over 10 µM. In [8], 6.25 µg/mL produced 43% inhibition.
For the compound `CC(=O)O[C@@H]1[C@@H](Oc2c(C)cc3c(c2O)[C@@H](C)CC[C@@H]3[C@@H](C)CCC=C(C)C)OC[C@@H](O)[C@H]1O`, the Activity result in the experiment with Microglia [1] was “Dose-dependent effect”; in the experiment on Microglia [3], “Dose-dependent effect”; in [4], 10 µM; in the experiment with Microglia [5] it was “Dose-dependent effect”. The half-maximal inhibitory concentration (IC50) in [2] and in [6] was over 10 µM throughout. This compound also gave an inhibition at 6.25 µg/mL in experiment [8] of 37%.
